Laboratory results taken from ChEMBL document CHEMBL1157848, “Derivatives of benzimidazole pharmacophore: synthesis, anticonvulsant, antidiabetic and DNA cleavage studies” (2010).
Calls of active or inactive are those of the source. No cut-off for these calls is given here.

Assays:
[1] = system: Rattus norvegicus; assay: Antidiabetic activity in Wistar albino rat assessed as reduction of fasting blood glucose level administered qd for 9 days by oral glucose tolerance test (RVb = 83.33 +/- 1.54 mg/dl); assay type: functional
[2] = system: Rattus norvegicus; assay: Antidiabetic activity in Wistar albino rat assessed as reduction of blood glucose level administered qd for 9 days measured after 90 mins last post dose by oral glucose tolerance test (RVb = 135.7 +/- 2.9 mg/dl); assay type: functional
[3] = system: Rattus norvegicus; assay: Antidiabetic activity in Wistar albino rat assessed as reduction of blood glucose level administered qd for 9 days by glucose oxidation method (RVb = […] +/- […] mg/dl); assay type: functional
[4] = system: Rattus norvegicus; assay: Antidiabetic activity in Wistar albino rat assessed as reduction of blood glucose level administered qd for 9 days measured after 30 mins last post dose by oral glucose tolerance test (RVb = 183.2 +/- 3.68 mg/dl); assay type: functional
[5] = system: Rattus norvegicus; assay: Anticonvulsant activity in Wistar albino rat assessed as time spent on stupor phase at 60 mg/kg by MES test (RVb = 218.33 +/- 5.80 sec); assay type: functional
Summary of the method: (§1)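 Maximal electroshock (MES) convulsion model in rats. Duration in seconds of the flexion, extensor, clonus and stupor phases was recorded, along with recovery or death. The vehicle control was 1% w/w gum acacia and phenytoin was the reference. Data are mean ± SEM, with P < 0.05 taken as significant.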

[6] = system: Rattus norvegicus; assay: Anticonvulsant activity in Wistar albino rat assessed as time spent on tonic flexion phase at 60 mg/kg by MES test (RVb = 3.12 +/- 0.31 sec); assay type: functional; summary of the method: as §1
[7] = system: Rattus norvegicus; assay: Anticonvulsant activity in Wistar albino rat assessed as time spent on tonic extensor phase at 60 mg/kg by MES test (RVb = 11 +/- 0.57 sec); assay type: functional; summary of the method: as §1
[8] = system: Rattus norvegicus; assay: Anticonvulsant activity in Wistar albino rat assessed as time spent on clonic convulsions phase at 60 mg/kg by MES test (RVb = 16.80 +/- 2.50 sec); assay type: functional; summary of the method: as §1
[9] = system: Nucleic Acid; assay: Induction of Escherichia coli DNA cleavage at 25 mg after 2 hrs using ethidium bromide staining by agarose gel electrophoresis methos; assay type: nucleic-acid assay
Summary of the method: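 Genomic DNA came from E. coli grown 24 h at 37 °C in nutrient broth. It was extracted by SDS/EDTA lysis, phenol then chloroform–isoamyl alcohol, and ethanol precipitation, and dissolved in TAE. Samples were incubated with the DNA 2 h at 37 °C, mixed 1:1 with bromophenol blue, and run on agarose in TAE at 50 V alongside a DNA marker. Gels were ethidium bromide stained 10–15 min and cleavage judged visually.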

[10] = system: Rattus norvegicus; assay: Anticonvulsant activity in Wistar albino rat assessed as time spent on clonic convulsions phase at 65 mg/kg by MES test (RVb = 16.80 +/- 2.50 sec); assay type: functional; summary of the method: as §1
[11] = system: Rattus norvegicus; assay: Anticonvulsant activity in Wistar albino rat assessed as time spent on tonic extensor phase at 65 mg/kg by MES test (RVb = 11 +/- 0.57 sec); assay type: functional; summary of the method: as §1
[12] = system: Rattus norvegicus; assay: Anticonvulsant activity in Wistar albino rat assessed as time spent on stupor phase at 65 mg/kg by MES test (RVb = 218.33 +/- 5.80 sec); assay type: functional; summary of the method: as §1
[13] = system: Rattus norvegicus; assay: Anticonvulsant activity in Wistar albino rat assessed as time spent on tonic flexion phase at 65 mg/kg by MES test (RVb = 3.12 +/- 0.31 sec); assay type: functional; summary of the method: as §1
[14] = system: Rattus norvegicus; assay: Anticonvulsant activity in Wistar albino rat assessed as time spent on clonic convulsions phase at 75 mg/kg by MES test (RVb = 16.80 +/-2.50 sec); assay type: functional; summary of the method: as §1
[15] = system: Rattus norvegicus; assay: Anticonvulsant activity in Wistar albino rat assessed as time spent on stupor phase at 75 mg/kg by MES test (RVb = 218.33 +/- 5.80 sec); assay type: functional; summary of the method: as §1
[16] = system: Rattus norvegicus; assay: Anticonvulsant activity in Wistar albino rat assessed as time spent on tonic flexion phase at 75 mg/kg by MES test (RVb = 3.12 +/- 0.31 sec); assay type: functional; summary of the method: as §1
[17] = system: Rattus norvegicus; assay: Anticonvulsant activity in Wistar albino rat assessed as time spent on tonic extensor phase at 75 mg/kg by MES test (RVb = 11 +/- 0.57 sec); assay type: functional; summary of the method: as §1
[18] = system: Rattus norvegicus; assay: Anticonvulsant activity in Wistar albino rat assessed as time spent on clonic convulsions phase at 80 mg/kg by MES test (RVb = 16.80 +/- 2.50 sec); assay type: functional; summary of the method: as §1
[19] = system: Rattus norvegicus; assay: Anticonvulsant activity in Wistar albino rat assessed as time spent on stupor phase at 80 mg/kg by MES test (RVb = 218.33 +/- 5.80 sec); assay type: functional; summary of the method: as §1
[20] = system: Rattus norvegicus; assay: Anticonvulsant activity in Wistar albino rat assessed as time spent on tonic extensor phase at 80 mg/kg by MES test (RVb = 11 +/- 0.57 sec); assay type: functional; summary of the method: as §1
[21] = system: Rattus norvegicus; assay: Anticonvulsant activity in Wistar albino rat assessed as time spent on tonic flexion phase at 80 mg/kg by MES test (RVb = 3.12 +/- 0.31 sec); assay type: functional; summary of the method: as §1
[22] = system: Rattus norvegicus; assay: Anticonvulsant activity in Wistar albino rat assessed as time spent on stupor phase at 20 mg/kg by MES test (RVb = 218.33 +/- 5.80 sec); assay type: functional; summary of the method: as §1
[23] = system: Rattus norvegicus; assay: Anticonvulsant activity in Wistar albino rat assessed as time spent on clonic convulsions phase at 20 mg/kg by MES test (RVb = 16.80 +/- 2.50 sec); assay type: functional; summary of the method: as §1
[24] = system: Rattus norvegicus; assay: Anticonvulsant activity in Wistar albino rat assessed as time spent on tonic flexion phase at 20 mg/kg by MES test (RVb = 3.12 +/- 0.31 sec); assay type: functional; summary of the method: as §1
[25] = system: Rattus norvegicus; assay: Anticonvulsant activity in Wistar albino rat assessed as time spent on tonic extensor phase at 20 mg/kg by MES test (RVb = 11 +/- 0.57 sec); assay type: functional; summary of the method: as §1

In the case of `Oc1cc(-c2nnc(CSc3nc4ccccc4[nH]3)o2)cc(O)c1O`, the Activity [1] is reported as 73.33 mg/dL, the Activity [2] is reported as 110 mg/dL and the Activity [3] is reported as 386.4 mg/dL. It also gave an Activity [4] of 174.2 mg/dL.

`Clc1ccc(-c2nnc(CSc3nc4ccccc4[nH]3)o2)cc1` showed an Activity [1] of 74.83 mg/dL, an Activity [2] of 120 mg/dL and an Activity [3] of 386.7 mg/dL. The Activity [4] was 173.2 mg/dL.

`O=C(CSc1nc2ccccc2[nH]1)NN1C(=O)CSC1c1c(O)ccc2ccccc12` (stereo not drawn) was tested, and the Time [5] was 172.5 s, the Time [6] was 3.08 s and the Time [7] was 3.98 s. It also gave a Time [8] of 1.8 s.

`c1ccc(-c2nnc(CSc3nc4ccccc4[nH]3)o2)cc1` gave an Activity [1] of 76.33 mg/dL, an Activity [2] of 107.7 mg/dL and an Activity [3] of 337.2 mg/dL. For the same compound, the Activity [9] was “inactive” and the Activity [4] was 180.2 mg/dL.

Work on `O=C(CSc1nc2ccccc2[nH]1)NN1C(=O)CSC1c1ccco1` (stereo not drawn) yielded a Time [10] of 1 s, a Time [11] of 5.3 s and a Time [12] of 208.6 s. For the same compound, the Time [13] was 4.2 s.

`COc1ccc(C2SCC(=O)N2NC(=O)CSc2nc3ccccc3[nH]2)cc1` (stereo not drawn) was tested, and the Time [14] was 12.62 s, the Time [15] was 208 s and the Time [16] was 3.02 s. It also gave a Time [17] of 9.5 s.

`O=C(CSc1nc2ccccc2[nH]1)NN1C(=O)CSC1c1ccccc1` (stereo not drawn) showed a Time [18] of 1.2 s, a Time [19] of 192.5 s and a Time [20] of 9.2 s. It also gave a Time [21] of 3.2 s.

In the case of `O=[N+]([O-])c1ccc(-c2nnc(CSc3nc4ccccc4[nH]3)o2)cc1`, the Activity [1] is reported as 78.33 mg/dL, the Activity [2] is reported as 110 mg/dL and the Activity [3] is reported as 158.7 mg/dL. The Activity [4] was 154.5 mg/dL.

With `O=C1NC(=O)C(c2ccccc2)(c2ccccc2)N1` [PHENYTOIN] the Time [22] was 158.6 s, the Time [23] was 4.9 s and the Time [24] was 2.87 s. For the same compound, the Time [25] was 0 s.

`O=C1NC(=O)C(=O)C(=O)N1` [ALLOXAN] gave an Activity [3] of 339.8 mg/dL.
